Published values of several laboratories.
Lines come from different studies, so protocols differ.
Cell line: HT-29
Effect on: cell growth or viability

SMILES | test | setting | inhibition
O=C1Nc2ccccc2/C1=N/NC(=O)c1cc2ccccc2[nH]1 |  | 30 µM | 75.4%
COc1ccc2c(c1)C(=NNc1nc(-c3ccc(OC)c(OC)c3)nc3ccccc13)C(=O)N2 |  | 30 µM | 6.2%
COc1ccc(C(=O)/C=C/c2cccc(Br)c2)cc1S(N)(=O)=O | SRB | 10 µM | 156%
O=C1Nc2ccccc2C1=NNc1nnc2n1N=C(c1ccccc1)CS2 | SRB | 10 µM | 28%
COc1ccc(C(=O)/C=C/c2cccc(Cl)c2Cl)cc1S(N)(=O)=O | SRB | 10 µM | 106%
Cn1c(=O)c(NN=C2C(=O)Nc3ccc(Cl)cc32)nc2ccccc21 |  | 30 µM | 16.1%
COc1ccc(C(=O)/C=C/c2ccccc2Br)cc1S(N)(=O)=O | SRB | 10 µM | 117%
COc1cc2ncnc(NN=C3C(=O)Nc4ccc(C)cc43)c2cc1OC |  | 30 µM | 49.3%
COc1ccc2c(c1)/C(=N/NC(=O)c1cc3ccccc3[nH]1)C(=O)N2 |  | 30 µM | 36.5%
COc1ccc(C(=O)/C=C/c2cccc(Cl)c2)cc1S(N)(=O)=O | SRB | 10 µM | 99%
O=C(N/N=C1\C(=O)N(c2ccccc2)c2ccccc21)c1cc2ccccc2[nH]1 |  | 30 µM | 97%
COc1ccc(C(=O)/C=C/c2ccc3ccccc3c2)cc1S(N)(=O)=O | SRB | 10 µM | 126%
O=C1Nc2ccc(Br)cc2/C1=N/NC(=O)c1cc2ccccc2[nH]1 |  | 30 µM | 64.5%
COc1cc2ncnc(NN=C3C(=O)Nc4ccc(Br)cc43)c2cc1OC |  | 10 µM | 18.6%
CCN(CC)CCNC(=O)c1c(C)[nH]c(/C=C2\C(=O)Nc3ccc(F)cc32)c1C |  | 30 µM | 59.5%
COc1ccc2c(c1)C(=NNc1nc3ccccc3n(C)c1=O)C(=O)N2 |  | 30 µM | 48.5%
CN1C(=O)/C(=N\NC(=O)c2cc3ccccc3[nH]2)c2cc(F)ccc21 |  | 30 µM | 91.3%
COc1ccc(C(=O)/C=C/c2cccnc2)cc1S(N)(=O)=O | SRB | 10 µM | 76%
COc1cc2ncnc(NN=C3C(=O)Nc4ccccc43)c2cc1OC |  | 30 µM | 38.7%
